# TRPC4 block: inhibitors of mouse TRPC4 channel; HEK293 TRPC4beta/mu-opioid, DAMGO-evoked Fluo4 calcium flux; hits give low values; Q9QUQ5; B-score at 10 µM; 300,000 tested, 0.39% active;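 active = B-score over 3 SD under the library average, no early fluorescence shift, positive overall ratio signal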
#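 Material: HEK293 cells with stable TRPC4beta plus mu-opioid receptor expression; probe or stimulus: DAMGO in two steps, submaximal then maximal; technique: Fluo4 calcium fluorescence by kinetic imaging, 5 s 1 Hz baseline; measure: integrated fluorescence ratio relative to baseline, converted to per-well B score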
# TRPC6 activator: mouse TRPC6 channel activation; Q61143; HEK293-TRPC6 membrane potential dye fluorescence; hits give high values; B-score at 10 µM; 310,000 tested, 0.13% active; AID 2550;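 active = B-score of the integrated fluorescence ratio above library mean plus 3 SD, and starting fluorescence ratio within library mean plus 5 SD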;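 also: higher score means more depolarization so channel activation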
# TRPC4 act: opens the mouse TRPC4 cation channel | Q9QUQ5 | HEK293 TRPC4beta/mu-opioid, Fluo4 calcium fluorescence; hits give high values | B-score at 10 µM | 310,000 tested, 0.49% active;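 active = B-score above 5 SD of library B-scores, and initial fluorescence ratio not above library mean plus 5 SD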;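 also: positive B-score marks a calcium rise read as TRPC4 activation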
#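 Assay system: HEK293 stable line with TRPC4beta plus mu-opioid receptor; schedule: 45 min room-temperature Fluo4 loading, 110 s read; technique: kinetic Fluo4 calcium fluorescence; evaluation: integrated baseline-normalised fluorescence ratio, converted to per-well B score; controls: buffer (low) and maximal DAMGO (high)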
# TRPC4 PAM: allosterically enhances the mouse TRPC4 cation channel; 310,000 tested, 0.42% active; HEK293 TRPC4beta/mu-opioid, DAMGO EC20, Fluo-4 Ca2+ flux; hits give high values; Q9QUQ5; B-score at 10 µM; AID 2227;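 active = B-score of calcium response area above 5 SD of library B-scores, with initial fluorescence ratio within 5 SD of library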;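 also: B-score of integrated fluorescence ratio over time as area under calcium response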
# TRPC6 inh: blocks the mouse TRPC6 cation channel. Q61143. B-score at 10 µM. 310,000 tested, 1.1% active. HEK293-TRPC6, membrane potential dye, ACh-evoked depolarization; hits give low values;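 active = B-score under library mean minus 3 SD, initial fluorescence not abnormally high, positive integrated signal ratio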;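 also: B-score derived from integrated fluorescence ratio over the kinetic read; more negative B-score means stronger inhibition of depolarization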
# Starred values were filed as active, the others as inactive; i = inactive. This is a sample that favours compounds with a hit; in the whole collection about 2.3% have one here.
SMILES,TRPC4 block,TRPC6 activator,TRPC4 act,TRPC4 PAM,TRPC6 inh
CCCCNCC1C(Oc2ccc(Cl)cc2)C(=O)N1c1ccccc1C (stereo not given),-6*,i,i,i,i
COc1ccc(OC)c(-n2c(C)ccc2-c2ccc(S(C)(=O)=O)cc2)c1,i,i,i,i,i
Cc1ccc2[nH]c(C)c(/C=C/c3cc[n+](C)cc3)c2c1,i,i,i,i,i
COc1ccc2c(C)cc(N3CCN(c4ccc(F)cc4)CC3)nc2c1,i,i,i,i,i
Nc1nc2ccccc2n1CCOc1ccc(Br)cc1,i,i,i,i,i
Cc1ccc(S(=O)(=O)N2CCc3cc4c(cc3C2C)OCCCO4)cc1 (stereo not given),i,i,i,i,i
CC(=N)c1c(O)c2ccccc2oc1=O,i,i,i,i,i
CCOC(=O)c1cc(-c2cccc([N+](=O)[O-])c2)n[nH]1,i,i,i,23*,i
CCC(=O)c1ccc(OCC(O)CNCCc2ccc(Cl)cc2)cc1 (stereo not given),i,i,59*,i,i
COc1ccc(OC2CCN(S(=O)(=O)c3ccc(F)cc3)CC2)cc1,i,i,i,i,i
O=C(CCc1ccccc1)NNC(=S)NC(=O)c1ccc(Cl)cc1,i,i,211*,i,i
COc1ccccc1C(=O)Nc1ccc2c(c1)CCCN2C(=O)c1cccs1,-6*,i,i,i,i
O=C(Nc1ccccc1N1CCCCC1)c1ccc(Cl)c([N+](=O)[O-])c1,i,i,i,i,i
CN1CCN(C(=O)N2c3ccccc3C=Cc3ccccc32)CC1,i,i,i,13*,i
Cc1ccc2nc(NCc3ccccc3)c(C=NCc3ccccc3)c(=O)n2c1,i,i,i,i,i
CC(SCc1ccccc1)C(=O)NCc1ccccn1 (stereo not given),i,i,i,10*,i
CCOc1ccc(-c2nc(CSCC(=O)NCc3ccco3)c(C)o2)cc1,i,12.5*,i,i,i
CC1(C)Cc2c(cnn2-c2ccccc2)C(NC(=O)CCCn2cncn2)C1 (stereo not given),i,i,i,i,i
O=S(=O)(NC1CCN(Cc2ccccc2)CC1)c1ccc2ccccc2c1,i,i,i,i,i
Cc1ccc(N2CCN(c3ccc(NCc4nc5ccccc5n4C)cc3)CC2)cc1,i,i,122*,i,i
O=C(NCC1CCCO1)c1ccc(NS(=O)(=O)c2cccs2)cc1 (stereo not given),i,i,i,i,i
Cc1ccccc1C1c2[nH]c3ccccc3c2C[C@H]2C(=O)N(C3CCN(Cc4ccccc4)CC3)CC(=O)N12 (stereo not given in full),i,i,48*,i,i
COc1ccc(C(CCN2CCCCC2)c2c(OC)cc(OC)c3c(-c4ccccc4)cc(=O)oc23)cc1 (stereo not given),i,i,i,i,i
COc1ccc(OCC(O)CNC(=O)c2ccc(C)cc2)cc1 (stereo not given),i,i,i,i,i
CCc1nnc(NC(=O)c2nc3nc(C)cc(C)n3n2)s1,i,i,i,i,-5.51*
SMILES,TRPC4 block,TRPC6 activator,TRPC4 act,TRPC4 PAM,TRPC6 inh
O=C(OCC(=O)N1CCc2ccccc2C1)c1cccc([N+](=O)[O-])c1,-6*,i,i,i,i
Nc1c2c(nc3c1CCCC3)CCCC2 (tested in a mixture with another compound),-6*,i,i,i,i
C=CCn1c(CCNC(=O)C(C)(C)C)nc2ccccc21,i,i,146*,i,i
Cc1nc(-c2cccc(C(F)(F)F)c2)sc1C(=O)O,-6*,i,i,i,i
CCc1cc(C(=O)NNC(=S)NCC2CCCO2)cs1 (stereo not given),i,i,i,i,i
CCOC(=O)CC(=O)CSc1ccc2nnc(-c3ccc(F)cc3)n2n1,i,i,i,i,i
CCOCCCn1c(=S)[nH]c2cc(C(=O)N3CCN(c4ccccc4)CC3)ccc2c1=O,i,i,i,i,i
O=C(Cc1ccc([N+](=O)[O-])cc1)Nc1ccc2c(c1)OCO2,i,i,i,i,i
CC(C)Cc1nc2ccc(N)cc2[nH]1,i,i,i,i,i
CCc1nc2ccccc2nc1N1CCN(S(=O)(=O)c2ccccc2)CC1,i,i,i,i,i
CCN1CCN(S(=O)(=O)c2c(C)cc(C)cc2C)CC1,i,i,i,21*,i
Cc1nnc2sc(-c3csc4c3CCCC4)nn12,-6*,i,i,i,i
O=C1CCCc2ccccc2N1,i,i,i,i,i
COc1ccc(-c2cc(C(F)(F)F)n3ncc(C(=O)Nc4c(C)n(C)n(-c5ccccc5)c4=O)c3n2)cc1,i,i,i,i,i
Cc1cccc(C(=O)NC(=S)NNC(=O)c2ccc(Cl)cc2)c1,i,i,i,i,i
Cc1cc(C)c(C)c(OCCCN(C)C)c1,i,i,126*,13*,i
CCOC(=O)C1CCN(C(=O)c2ccccc2NS(=O)(=O)c2ccccc2)CC1,i,i,i,i,i
CCCNCc1cc(Br)ccc1OCC(=O)NCCc1ccccc1,-6*,i,i,i,i
Cc1ccc(C)c(NC(=S)NCC(c2ccccc2)N(C)C)c1 (stereo not given),i,i,180*,i,i
CN(Cc1ccccc1)C(=O)c1oc(=O)c2ccccc2c1-c1ccccc1,i,i,i,16*,i
CN(Cc1cccnc1)C(=O)CNC(=O)COc1ccccc1,i,i,i,i,i
O=C(NCCc1ccccn1)c1ccc(OC2CCN(CCc3ccccc3)CC2)cc1,i,i,66*,i,i
CCOC(=O)C1CCN(c2nc3ccccc3nc2C(C#N)C(=O)OCCOC)CC1 (stereo not given),-7*,i,i,i,i
CC(C)CNC(=S)Nc1ccc(S(N)(=O)=O)cc1,i,i,i,i,i
Cc1ccc(C(=O)NNC(=S)NC(=O)c2ccc(Cl)cc2)cc1,i,i,222*,i,i

# Screening data from PubChem BioAssay.
